According to the EternaBench riboswitch data:

System: MS2 coat protein
Experiment: apparent Kd, MS2 coat protein; higher = weaker binding; RNA-MaP array; FMN 200 µM where present
Method in brief: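 Stalled E. coli RNA polymerase transcribed the designs on Illumina sequencing-chip clusters. SNAP-549-labelled MS2 coat protein was titrated from 0.7 or 1.5 nM, doubling to 3 µM, without and then with constant ligand, in 100 mM Tris-HCl pH 7.5, 80 mM KCl, 4 mM MgCl2, BSA, DTT, yeast tRNA and Tween-20. Per-cluster binding curves were fitted to green signal normalised to red-channel RNA signal and control-cluster median Fmax. The apparent Kd is the median of the filtered fits.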

[1] = designed as: ON switch for flavin mononucleotide, no ligand
[2] = ligand present: flavin mononucleotide, designed as: ON switch for flavin mononucleotide
[3] = designed as: OFF switch for flavin mononucleotide, no ligand
[4] = ligand present: flavin mononucleotide, designed as: OFF switch for flavin mononucleotide

Sequence | apparent Kd [1] [nM] | apparent Kd [2] [nM] | apparent Kd [3] [nM] | apparent Kd [4] [nM]
CGUUUUAAACAAGGAUAUCAUUUGUGUACAAGUUUUACAUGAGGAUCACCCAUGUUAAAUGGUUUUGAGAAGGUGUUUAGAACG | 31.1 | 25 |  | 
GCAUGGAAAGUGAGGAUAUACCACUGGAUACAGUGGUAGAAGGCACAUGAGGAUCACCCAUGUUCCUACCAUGC |  |  | 16.9 | 71.3
UGUUGUUCCGCAGGAUAUGUAUUAGAUUAUAAUACAGAAGGGCGAUAACAUGAGGAUCACCCAUGUGUGGACAAUAAGGAAGAG | 602 | 81.2 |  | 
AAGAAGUCAGGAUAUCGUGCUCGUCACUUGCGUGAUGAGUACGAGAAGGGACAUGAGGAUCACCCAUGUAAAGA |  |  | 52.4 | 52.5
AUUGUAGUUGUGAGGAUAUCGUAGAUUUAUUGAAACGAGAAGGCACAUGAGGAUCACCCAUGUAAGUUGUAGGU |  |  | 71.2 | 267
UUCAAGUCAGGAUAUCCAUAUUUCUGAUAUAACGGUACUUUGGAGAAGGGACAUGAGGAUCACCCAUGUAAUCU |  |  | 24.5 | 28.3
UUGGACGUCGUAGGAUACGUAGGAUAUUCCUACAUGAGGAUCACCCAUGUUGACAUGGAAGAAGGACAGAAGGACGAUGUCCAU | 71.6 | 4.95 |  | 
GGUACCAUCACAGGAUAUGCUUUCCGUUGGGAAGCAGAAGGGUGUAACAUGAGGAUCACCCAUGUGGUGCCCGGGCGUGAGCCC | 135 | 15.6 |  | 
UAAUUAAGUGUGAGGAUAUGCUGGUCCUUGGAUCAGCAGAAGGCACAUGAGGAUCACCCAUGUAAUAUAUUUAU |  |  | 97.4 | 493
CCGGGACAUGAGGAUCACCCAUGUUUCGUUUGUAGUAAAGCACAGGAUAUGAUGAAACAGGUUUCUCAGAAGGGUGUUCCGAAA | 91 | 75.4 |  | 
GGCUCAUUUACAUUAAUGUGCAGACAGGAUAUCCACGGCGGUUCCUACAUGAGGAUCACCCAUGUGGAGAAGGGUCGCUAAUGG |  |  | 19.6 | 28
GGAUGAUUAAUAGGAUAUUAUUUGUAAUUUGGUUAAGAAGGAUUAAUGAUUUAAACGACCUGUUACAUGAGGAUCACCCAUGUU | 95.5 | 74.1 |  | 
ACAUACAUUCGAGGAUAUCGGUGAUAACUCAAACGAGAAGGCGAUUUAAAACAUAAUGCUGUAGACAUGAGGAUCACCCAUGUA | 497 | 137 |  | 
GUCAGCUCGUGAGGAUAUACAUGUGCUGGAUACAGCACUAAAGAUUUCACAUGAGGAUCACCCAUGUAGAAGGCACGAGCUGAU |  |  | 16.9 | 38
AGUGUCAUCGAGAAGGCCUCAACAUGAGGAUCACCCAUGUUGCAAAAUGGGAGGAUAUCGCGCGUUAAAAAACGUUUCGUAGCA | 38.3 | 17.5 |  | 
GUAGCUAUCGCAGGAUAUCCUCAGGCGAAAGCCACAUGAGGAUCACCCAUGUAUAUAAAGAAUAUGGAGAAGGGCGAUAGCUAC | 1670 | 185 |  | 
GAGAGCCGCGAAGGAUAUACAUCCGUGACCGUCAACAUGAGGAUCACCCAUGUAGAAGGUCGCUGCCUCUUGACAACUGACAAG |  |  | 5.16 | 18.4
GUGGCACAUGAGGAUCACCCAUGUCAGGAUAUCGCGUGGUUUUUUUCGGCCGCGCGCGCGAGAAGGGACGUCUU |  |  | 31.1 | 29.1
ACAGUAUAUGUAGGAUAUCAUUGGCCAGGUAGGUGAGAAGGGCAUAGUACAUGAGGAUCACCCAUGUGUUGGUCCUCGCAGAAA |  |  | 392 | 233

Sequence | apparent Kd [1] [nM] | apparent Kd [2] [nM] | apparent Kd [3] [nM] | apparent Kd [4] [nM]
GACACGUAAGGAUAUUGAGGGUAGAUGUGAGUCUAGCCCGGCAAGAAGGUACAUGAGGAUCACCCAUGUCCCGG |  |  | 13.6 | 17
CUACGAGCGCCACAGGAUAUACUGAGACUCACAUGAGGAUCACCCAUGUCCAAUUCUCCCAAAUAGUAGAAGGGUGACGCGCUCG | 699 | 53.3 |  | 
AUCCCGAUAGUAGGAUAUUUCUGCAGUUGUGGUUAGGUCGCCCUACAUGAGGAUCACCCAUGUAGAGAGAAGGACUGUGGUUAA |  |  | 5.52 | 6.7
ACUAGAUGAGGAUAUGCAUAUUUUCGUGUUCUUCUAGGUUAACAUGAGGAUCACCCAUGUAGAAGGCGUCUGGA |  |  | 19.6 | 37.7
UUUAGUUCAGGAUAUGUAGAUUUUAACAUGAGGAUCACCCAUGUAAAUCCUGAUCCUGCUACAGAAGGGAACAUUU |  |  | 17 | 20.7
CAGCUACCCAGUAUGGGUAUUUUUACAGAAGGCCAGGUACAUGAGGAUCACCCAUGUUAAGUUAUGGAGGAUAUGUUAGUGUAU | 27.9 | 7.18 |  | 
AUUUUAAAGGGAGGAUAUACAUGAGGAUCACCCAUGUAAACGUGAGGAUCACCCAUGUUAACAAUGUAGAAGGCCUAUAUCUAU |  |  | 41.1 | 31
GCGUACAUAUCAGGAUAUCAUUGAAUGGAUUAACUCAGUGAAUACAUGAGGAUCACCCAUGUUCUUGAGAAGGGAUUACUACGC |  |  | 21 | 96.5
GCCAGCGCAUGAGGAUAUGCUCCCGUUUCGGGAGCAGAAGGCAUGUCAUAAGACAUGAGGAUCACCCAUGUAGUCAAGAUGGCA | 340 | 15.7 |  | 
UGAUAGCACAGAGGAUAUGCGUUGUGUUCUCUCUACAUGAGGAUCACCCAUGUAGAAGGCUGUGCUAUCUAAGUCGGAAACGAU |  |  | 8.81 | 36.9
AAAACAUGAGGAUCACCCAUGUAAAGAUCUGUUAAUAGAAGUGAGGAUAUACUAAAUUUUAGGUAGUAGAAGGCACUGGGUACA | 23.4 | 27.4 |  | 
GAGCCCGUCGAGGAUAUACACCAUAUAUGGCUUGUAGAAGGUGACACAUGAGGAUCACCCAUGUUUGUGGUACA |  |  | 63.2 | 35
GACAAGGGAGGAUAUGCACAAGGGAUAUCUGACAUGCCGUUACAUGAGGAUCACCCAUGUAGAAGGCCCGAAUA |  |  | 13.7 | 35.3
AAAUAAAGCAGUGUGGUAAGAUCACAUGAGGAUCACCCAUGUAAGGAUAUGACGAGCAAAGCUCGUCAGAAGGUACGUCACUGC |  |  | 34 | 133
CUUAUGUGAGGAUAUCAGUAGUAAAAAAAUAAAAUUACUACUGAGAAGGCACAUGAGGAUCACCCAUGUGUCUC |  |  | 20.4 | 22.2
GAGGAACAUGAGGAUCACCCAUGUGAGGAUAUGCAUAGUGAGGUAGUAGACGUUUAUUGCAGAAGGUACACUGA |  |  | 27.4 | 27.8
CCCGGACAUGAGGAUCACCCAUGUUAGGAUAUCUAGAGGAUCUAAACCGAAUAGAUCCAGAGAAGGGAUGUGGG |  |  |  | 46.5
UUAUACAUUCGAGGAUAUCGGAGAGAGAUCAUUCGAGAAGGCGAUUCAUGAUGUAUUAUCCUGGACAUGAGGAUCACCCAUGUA | 101 | 68.1 |  | 
GGUCGUCCCAUUAACAUGAGGAUCACCCAUGUCAAAAGACAUGAGGAUAUGCUACCUAAUUGGUAGCAGAAGGCAUGGACGACC | 1170 | 84.7 |  | 

Sequence | apparent Kd [1] [nM] | apparent Kd [2] [nM] | apparent Kd [3] [nM] | apparent Kd [4] [nM]
UCGAUGCUAGGAUAUACUAAUAAAACUACUGUAGUGUCUUCACAUGAGGAUCACCCAUGUAGAAGGAGCAUCUA |  |  | 28.3 | 21.8
AGUUGUUCAGGAUAUGGUGUGUUAUACAUGAGGAUCACCCAUGUGGGUCCUGGUUUGGCCUCAGAAGGGAAUGUUA |  |  | 476 | 449
UUAUAUUUACAAGGAUAUCAAUUAUUUAUACUUCCUACAUGAGGAUCACCCAUGUUUUUAUAUUUUGAGAAGGUGUAAUGUCGG | 38.5 | 33.7 |  | 
GCACAACAUGAGGAUCACCCAUGUCUCACAAACCAAGGAUAUGGGCCCGGCCAGGCCGGAUCAGAAGGUGGAAAAU | 312 | 143 |  | 
GUGUACCGAGGAUAUGCUGGAAUCUAGCGAAGCUAGGUUCCACAUGAGGAUCACCCAUGUAGAAGGUGGUACAC |  |  | 79.9 | 25.7
AUCAGCUCGUCAGGAUAUACGUCACUGCGUCAGCAGUGUGGUAACAUCACAUGAGGAUCACCCAUGUAGAAGGGACGAGCUGAU |  |  | 5.84 | 11.3
UUACCUUAUGAGAAGGCGAUCAUGAAACAUGAUCGAGGAUAUCAUGUAAACAUGAGGAUCACCCAUGUAUGGGUAUUAUGGUAC | 86.6 | 27.8 |  | 
AAAAGACAUGAGGAUCACCCAUGUGAAAACGUAGGAGGAUAUGUCGUGAAAAAAGACUUGACAGAAGGCCUGUGUC | 97.7 | 30.8 |  | 
CUCAUGUCAGGAUAUAGCCACAUGAGGAUCACCCAUGUGGACUAGAAGGGACAUGAGGAUCACCCAUGUAUGAA |  |  | 11.4 | 10.2
UGAUCCGUGUAGGAUAUCUGUUGGCCGCCGACUGGAGAAGGGCACACAUGAGGAUCACCCAUGUGUGGGCAUAA |  |  | 17.8 | 19.6
GUUGCAAAUGAGAAGGCGAUCAUGAAACAUGAUCGAGGAUAUCAUGUUUACAUGAGGAUCACCCAUGUAUGGGUAUAUUGCAGC | 402 | 22.2 |  | 
GAGAGACAUGAGGAUCACCCAUGUAGAAUAGAACAAGGAUAUGUGGAAGGCGGAGGAGAGACAGAAGGUGUAGGAG | 108 | 52.9 |  | 
GGAAAACAUGAGGAUCACCCAUGUGAGGAUAUCGAUGUCCAAAGAGAGGUGCGGGACUCGAGAAGGCACUUGGA |  |  | 45.9 | 50.2
GGUCGUCACAUUAACAUGAGGAUCACCCAUGUCAAAUAACAUGAGGAUAUGCAUCCUAAUUGGAUGCAGAAGGCAUGGACGACC | 6.72 | 5.39 |  | 
GGUAGAGAGCAGGAUAUCUUGGGUAAGUAUCGUAGAGAAGGGCUCACAUGAGGAUCACCCAUGUGGUCCUAGAU |  |  | 12.1 | 24.8
CCGCGCGCGCGAGGAUAUCUAUAUCCAACAUGAGGAUCACCCAUGUUGAGGAUCACCCAUGUAAAGGAGAAGGCGCGCGCGCGG | 44.8 | 15.8 |  | 
CAUGUCCUCACAGGAUAUGCAAUGUAUUUCAUUGCAGAAGGGUGAAUACAUGAGGAUCACCCAUGUGGACAUGAUAUAUUUAAG | 880 | 76.6 |  | 
UGGUUGUCAGGAUAUUGGGUUUUUAACUUUAGUUUUAUAUUCGAGAAGGGACAUGAGGAUCACCCAUGUUACGU |  |  | 32.7 | 37.6
